The target in data set [1] is T1, Amine oxidase [flavin-containing] B (Rattus norvegicus, UniProt P19643).
T1 sequence (P19643 whole entry): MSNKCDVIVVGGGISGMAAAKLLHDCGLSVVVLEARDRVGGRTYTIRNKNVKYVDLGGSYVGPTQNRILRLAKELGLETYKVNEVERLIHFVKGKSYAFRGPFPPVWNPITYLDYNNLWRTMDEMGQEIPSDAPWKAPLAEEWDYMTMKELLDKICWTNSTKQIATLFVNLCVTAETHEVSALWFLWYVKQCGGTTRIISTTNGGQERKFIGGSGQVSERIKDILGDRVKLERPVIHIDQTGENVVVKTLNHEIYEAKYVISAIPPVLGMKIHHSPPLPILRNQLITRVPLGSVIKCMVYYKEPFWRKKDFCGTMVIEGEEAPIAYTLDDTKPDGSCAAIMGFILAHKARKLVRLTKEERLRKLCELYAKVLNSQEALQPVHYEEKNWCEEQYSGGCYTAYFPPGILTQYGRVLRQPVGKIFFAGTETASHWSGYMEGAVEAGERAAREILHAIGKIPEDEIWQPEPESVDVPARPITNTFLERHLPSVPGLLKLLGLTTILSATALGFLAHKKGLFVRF
The data set can be described thus: In vitro inhibitory concentration against Monoamine oxidase B of rat brain homogenates; value ranges from 11-52. The data set is classed as tissue-based.

In data set [2] the target is T2, Amine oxidase [flavin-containing] A (Rattus norvegicus, UniProt P21396).
T2 sequence (P21396 whole entry): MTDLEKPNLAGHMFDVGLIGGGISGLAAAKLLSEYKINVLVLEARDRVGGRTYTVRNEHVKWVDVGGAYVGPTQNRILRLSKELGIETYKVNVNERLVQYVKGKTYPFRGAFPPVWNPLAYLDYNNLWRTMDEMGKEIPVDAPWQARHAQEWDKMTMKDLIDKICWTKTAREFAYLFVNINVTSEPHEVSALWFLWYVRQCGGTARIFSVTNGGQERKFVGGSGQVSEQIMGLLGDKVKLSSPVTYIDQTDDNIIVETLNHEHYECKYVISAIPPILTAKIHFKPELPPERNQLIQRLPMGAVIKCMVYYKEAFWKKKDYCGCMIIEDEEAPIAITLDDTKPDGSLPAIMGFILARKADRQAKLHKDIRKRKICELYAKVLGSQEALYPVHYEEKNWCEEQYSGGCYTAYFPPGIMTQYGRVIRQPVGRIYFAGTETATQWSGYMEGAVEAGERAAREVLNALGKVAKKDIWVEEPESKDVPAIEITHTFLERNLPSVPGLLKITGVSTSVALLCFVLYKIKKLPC
In words: In vitro inhibitory concentration against Monoamine oxidase A of rat brain homogenates; value ranges from 1.3-5.6. The data set is classed as tissue-based.

For data set [3], the target named is T3, Acetylcholinesterase (Homo sapiens, UniProt P22303). In words: In vitro inhibitory concentration against purified Acetylcholinesterase of human erythrocytes; value ranges from 0.18-0.32.
T3 sequence (P22303 whole entry): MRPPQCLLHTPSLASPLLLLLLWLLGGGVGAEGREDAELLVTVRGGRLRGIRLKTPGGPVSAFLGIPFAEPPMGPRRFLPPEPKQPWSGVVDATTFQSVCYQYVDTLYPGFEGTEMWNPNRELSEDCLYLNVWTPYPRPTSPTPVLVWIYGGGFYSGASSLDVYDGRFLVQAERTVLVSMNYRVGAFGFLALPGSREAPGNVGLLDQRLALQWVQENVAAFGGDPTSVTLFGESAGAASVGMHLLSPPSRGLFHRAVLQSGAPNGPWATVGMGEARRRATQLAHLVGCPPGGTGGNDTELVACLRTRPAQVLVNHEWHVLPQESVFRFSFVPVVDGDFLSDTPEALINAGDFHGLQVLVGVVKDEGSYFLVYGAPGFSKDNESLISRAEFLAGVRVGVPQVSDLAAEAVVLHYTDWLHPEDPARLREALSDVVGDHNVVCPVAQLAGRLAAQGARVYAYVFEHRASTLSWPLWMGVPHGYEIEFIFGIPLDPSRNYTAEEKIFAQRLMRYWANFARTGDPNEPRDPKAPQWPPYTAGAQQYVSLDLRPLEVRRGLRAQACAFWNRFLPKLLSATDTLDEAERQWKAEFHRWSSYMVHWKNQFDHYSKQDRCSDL
Data set [4] concerns the target T4, Butyrylcholinesterase (Equus caballus, UniProt Q9N1N9). In words: In vitro inhibitory concentration against Butyrylcholinesterase of horse serum; value ranges from 0.16-0.41. A digest of the protocol: (§1)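 Ellman assay followed, with 200 µM butyrylthiocholine as substrate. Runs were in triplicate with four-point dose-response curves. IC50 and fiducial limits came from log concentration versus % inhibition.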

Data set [5] can be described thus: Pseudo-first order rate constant for carbamoylation of ACHE at 20 (uM) concentration. The data set is classed as ADME. A digest of the protocol: (§2)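 Human erythrocyte AChE, Ellman method with 200 µM […] substrate, 0.1 M phosphate buffer pH 7.4, 37 °C. Progressive inhibition followed at 4–5 inhibitor concentrations. Pseudo-first-order carbamylation rate constants k_obs (min⁻¹) derived as per Bar-On et al. and reported ±SEM. Apparent bimolecular rate constant k_i calculated from these.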

The target of data set [6] is T1, Amine oxidase [flavin-containing] B. The data set can be described thus: In vitro inhibitory concentration against Monoamine oxidase B of rat brain homogenates; value ranges from 0.8-2.9. The data set is classed as tissue-based.
Data set [7] in a line: Pseudo-first order rate constant for carbamoylation of ACHE at 10 (uM) concentration. In kind it is ADME. A digest of the protocol:
as §2

In data set [8] the target is T2, Amine oxidase [flavin-containing] A. The data set can be described thus: In vitro inhibitory concentration against Monoamine oxidase A of rat brain homogenates; value ranges from 8-43. In kind it is tissue-based.
Data set [9] in a line: Pseudo-first order rate constant for carbamoylation of ACHE at 40 (uM) concentration. The data set is classed as ADME. In outline:
as §2

The nature of data set [10]: Pseudo-first order rate constant for carbamoylation of ACHE at 5 (uM) concentration. In kind it is ADME. In outline: as §2
For data set [11], the target named is T3, Acetylcholinesterase. In words: In vitro inhibitory concentration against purified Acetylcholinesterase of human erythrocytes; value ranges from 2.36-4.22.
A short description of data set [12]: Bimolecular rate constant for carbamoylation of ACHE. In kind it is ADME. A digest of the protocol:
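Human erythrocyte AChE preincubated with inhibitor at 37 °C in 0.1 M phosphate buffer, pH 7.4, under Ellman conditions with 200 µM […]. Pseudo-first-order rate constants (k_obs) for progressive inhibition were obtained at 4-5 inhibitor concentrations. The apparent bimolecular carbamylation constant k_i was calculated from these.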

Data set [13] deals with T4, Butyrylcholinesterase. The data set can be described thus: In vitro inhibitory concentration against Butyrylcholinesterase of horse serum; value ranges from 0.64-0.89.
A short description of data set [14]: Pseudo-first order rate constant for carbamoylation of ACHE at 2.5(uM) concentration. The data set is classed as ADME. A digest of the protocol: as §2
A short description of data set [15]: Pseudo-first order rate constant for carbamoylation of ACHE at 50 (uM) concentration. In kind it is ADME. A digest of the protocol: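 Human erythrocyte AChE, same Ellman conditions: 200 µM […], 60 min preincubation at 37 °C, 0.1 M phosphate pH 7.4. Progressive inhibition followed at 4-5 inhibitor concentrations. Pseudo-first-order k_obs (min⁻¹) derived per concentration; apparent bimolecular carbamylation constant k_i calculated from these.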

Data set [16] has as its target T3, Acetylcholinesterase. The data set can be described thus: In vitro inhibitory concentration against purified Acetylcholinesterase of human erythrocytes; value ranges from 33.4-148.
Data set [17] concerns the target T4, Butyrylcholinesterase. The data set can be described thus: In vitro inhibitory concentration against Butyrylcholinesterase of horse serum; value ranges from 0.70-0.92. In outline:
as §1

Data set [18] concerns the target T3, Acetylcholinesterase.
The target of data set [19] is T3, Acetylcholinesterase. In words: In vitro inhibitory concentration against purified Acetylcholinesterase of human erythrocytes; value ranges from 7.33-61.5.
In data set [20] the target is T1, Amine oxidase [flavin-containing] B. The data set can be described thus: In vitro inhibitory concentration against Monoamine oxidase B of rat brain homogenates. In kind it is tissue-based.
The target of data set [21] is T3, Acetylcholinesterase. The source holds these as a separate data set.
The target of data set [22] is T4, Butyrylcholinesterase. The data set can be described thus: In vitro inhibitory concentration against Butyrylcholinesterase of horse serum; value ranges from 7.65-13.2. A digest of the protocol: as §1
In data set [23] the target is T3, Acetylcholinesterase. In words: In vitro inhibitory concentration against purified Acetylcholinesterase of human erythrocytes; value ranges from […]-[…].
Data set [24] concerns the target T2, Amine oxidase [flavin-containing] A. In words: In vitro inhibitory concentration against Monoamine oxidase A of rat brain homogenates 47-101. The data set is classed as tissue-based.
Data set [25] addresses T4, Butyrylcholinesterase. The data set can be described thus: In vitro inhibitory concentration against Butyrylcholinesterase of horse serum; value ranges from 0.038-0.064. A digest of the protocol:
as §1

The target in data set [26] is T3, Acetylcholinesterase. The data set can be described thus: In vitro inhibitory concentration against purified Acetylcholinesterase of human erythrocytes; value ranges from 0.025-0.027.
The target of data set [27] is T2, Amine oxidase [flavin-containing] A. The data set can be described thus: In vitro inhibitory concentration against Monoamine oxidase A of rat brain homogenates; value ranges from 5.6-11.1. The data set is classed as tissue-based.
Data set [28] has the same target. In words: In vitro inhibitory concentration against Monoamine oxidase A of rat brain homogenates; value ranges from 260-420. In kind it is tissue-based.
Data set [29] deals with T1, Amine oxidase [flavin-containing] B. The data set can be described thus: In vitro inhibitory concentration against Monoamine oxidase B of rat brain homogenates; value ranges from 590-900.
The target of data set [30] is T2, Amine oxidase [flavin-containing] A. In words: biochemical. In kind it is tissue-based, Brain.
Data set [31] deals with T4, Butyrylcholinesterase. The data set can be described thus: In vitro inhibitory concentration against Butyrylcholinesterase of horse serum; value ranges from 0.76-4.2. A digest of the protocol:
as §1

Data set [32] deals with T3, Acetylcholinesterase. The data set can be described thus: In vitro inhibitory concentration against purified Acetylcholinesterase of human erythrocytes; value ranges from 8.99-49.4.
Data set [33] addresses T3, Acetylcholinesterase. In words: In vitro inhibitory concentration against purified Acetylcholinesterase of human erythrocytes; value ranges from 0.49-0.58.

SMILES strings stand for the structures. pIC50: −log10 of the molar value.

T4 sequence (Q9N1N9 whole entry): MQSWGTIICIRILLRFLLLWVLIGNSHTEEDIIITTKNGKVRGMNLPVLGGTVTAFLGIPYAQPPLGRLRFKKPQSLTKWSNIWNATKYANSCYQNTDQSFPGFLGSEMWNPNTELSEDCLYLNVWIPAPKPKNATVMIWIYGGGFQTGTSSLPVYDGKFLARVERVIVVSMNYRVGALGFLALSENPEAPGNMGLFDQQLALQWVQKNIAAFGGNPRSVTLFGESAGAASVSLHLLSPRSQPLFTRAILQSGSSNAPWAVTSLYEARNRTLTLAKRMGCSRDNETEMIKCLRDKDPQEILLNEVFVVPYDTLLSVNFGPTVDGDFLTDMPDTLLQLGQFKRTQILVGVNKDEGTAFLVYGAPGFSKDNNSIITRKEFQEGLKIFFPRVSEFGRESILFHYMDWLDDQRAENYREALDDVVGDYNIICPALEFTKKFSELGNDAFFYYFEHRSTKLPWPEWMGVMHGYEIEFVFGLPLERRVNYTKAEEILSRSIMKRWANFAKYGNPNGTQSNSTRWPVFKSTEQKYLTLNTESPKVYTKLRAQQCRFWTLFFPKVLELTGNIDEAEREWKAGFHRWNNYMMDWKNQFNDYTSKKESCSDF

As usually defined, the pIC50 is the IC50 on a negative log10 scale, so that one unit is a factor of ten. Low readings indicate a high IC50, high ones a low IC50. Turning to `C#CCNCCc1cccc(OC(=O)N(C)C)c1`, the pIC50 is 4.62 in data set [1], 5.57 in data set [2], 6.66 against Acetylcholinesterase [3] and 6.68 against Butyrylcholinesterase [4].
For `C#CCN(C)C(C)Cc1cccc(OC(=O)N(C)CCCCCC)c1` (stereo not given), the K obs in data set [5] was 30 min⁻¹; in [7], 23 min⁻¹; in data set [9] it was 55 min⁻¹; in data set [10] it was 15 min⁻¹; in [14], 14 min⁻¹; in data set [15], 63 min⁻¹. Moreover, the pIC50 in data set [6] was 5.82; in [8] it was 4.70; at Acetylcholinesterase [11] it was 5.51; against Butyrylcholinesterase [13], 6.14. In data set [12], the “Bimolecular carbamoylation rate constant (ki)” value came to 17.25 M⁻¹ s⁻¹.
At Acetylcholinesterase [16], `CCN(C)C(=O)Oc1ccc2c(c1)CC(N)CC2` (stereo not given) had a pIC50 of 4.10.
Turning to `C#CCN(C)C1CCc2c(OC(=O)N(C)CC)cccc21` (stereo not given), the pIC50 was 6.10 against Butyrylcholinesterase [17] and 4.83 against Acetylcholinesterase [18].
Compound `CCNC(=O)Oc1ccc2c(c1)C(N)CC2` (stereo not given) showed a pIC50 against Acetylcholinesterase [19] of 4.75.
As to `CCN(C)C(=O)Oc1cccc2c1C(N)CC2` (stereo not given), the values for the pIC50 (in data set [20]; at Acetylcholinesterase [21]) were below 3.00 and 4.98, respectively.
As for `COc1ccc(N(C)C(=O)Oc2ccc3c(c2)C(N)CC3)cc1` (stereo not given), the pIC50 at Butyrylcholinesterase [22] was 5.00; against Acetylcholinesterase [23] it was 6.52.
For the compound `C#CCNC1CCc2ccc(OC(=O)NCCC)cc21` (stereo not given), the pIC50 in data set [24] is 4.16.
For the compound `CCN(C)C(=O)Oc1cccc2c1CCC2N` (stereo not given), the pIC50 against Butyrylcholinesterase [25] was 7.27; on Acetylcholinesterase [26], 7.59; in [27], 5.10; in data set [20], below 3.00.
Consider `C#CCN(C)C1CCc2cccc(OC(=O)N(C)C)c21` (stereo not given), for which the pIC50 is 3.48 in [28] and 3.14 in data set [29].
On to `CCN(C)C(=O)Oc1ccc2c(c1)C(N)CC2` (stereo not given), for which the pIC50 is below 3.00 in data set [20], 4.89 in [30], 5.72 against Butyrylcholinesterase [31] and 4.72 at Acetylcholinesterase [32].
For the compound `CCCCCCN(C)C(=O)Oc1ccc2c(c1)C(N)CC2` (stereo not given), the pIC50 against Acetylcholinesterase [33] was 6.28.

(Values after ChEMBL document CHEMBL1135657, “Novel dual inhibitors of AChE and MAO derived from hydroxy aminoindan and phenethylamine as potential treatment for Alzheimer's disease” (J Med Chem, 2002).)
